Experimental data published in ChEMBL document CHEMBL1155859, “Synthesis of hydantoin analogues of (2S,3R,4S)-4-hydroxyisoleucine with insulinotropic properties” (Bioorg Med Chem Lett, 2008).
Activity calls are given as the source filed them. The calls are words filed in the database; no cut-off is given here.

Tests used:
[1] = species on record: Rattus norvegicus; test: Increase in insulin secretion in Sprague-Dawley rat pancreatic Langerhans islets below 25 uM; type: functional
Method in brief: (§1)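 Islets from male Sprague-Dawley rats (360–390 g) are digested with collagenase XI (2.5 mg/ml, HBSS, 35 min, 37 °C), purified on a Histopaque gradient and handpicked. They are pre-incubated 60 min at 37 °C, 5% CO2, in KRB with 8.3 mM glucose. Medium insulin is measured by ELISA in pg/islet/h (n = 6–12) against untreated basal.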

[2] = Increase in insulin secretion in Sprague-Dawley rat pancreas assessed per Langerhans islet; type: functional; method in brief: as §1
[3] = Increase in insulin secretion in Sprague-Dawley rat pancreas at 75 uM assessed per Langerhans islet; type: functional; method in brief: as §1
[4] = Lactone formation at pH 1 after 4 hrs; conditions: buffer, pH 1, 4 h
[5] = Lactone formation at pH 1 after 1 hr; conditions: buffer, pH 1, 1 h
[6] = Increase in insulin secretion in Sprague-Dawley rat pancreatic Langerhans islets at 200 uM; type: functional; method in brief: as §1
[7] = Increase in insulin secretion in Sprague-Dawley rat pancreatic Langerhans islets at 25 uM; type: functional; method in brief: as §1

Which results are given for `C[C@@H]([C@H](C)O)[C@H](N)C(=O)O`?
Activity [1]: inactive; Activity [2]: 45 pg/h; Activity [3]: 100 pg/h; Lactone formation [4]: 32%; Lactone formation [5]: 10%

With `CCOc1cc(CC(=O)N[C@@H](CC(C)C)c2ccccc2N2CCCCC2)ccc1C(=O)O` [REPAGLINIDE] as the compound, how does the Activity [6] read?
Its Activity is 100%.

And the Activity [2]?
The Activity was 100 pg/h.

With `C[C@@H]([C@H](C)O)[C@@H]1NC(=O)NC1=O` as the compound, how does the Activity [2] read?
The Activity was 100 pg/h.

Which Activity [2] does the source give for `C[C@@H]([C@H](C)O)[C@H]1NC(=O)NC1=O` here?
Its Activity is 100 pg/h.

And the Activity [7]?
Its Activity is 120%.
